Experimental data pooled from the literature.
Protocols differ between the studies behind these lines.
TRPM8: Transient receptor potential cation channel subfamily M member 8 (TRPM8, Homo sapiens, UniProt Q7Z2W7)
LATS2: Serine/threonine-protein kinase LATS2 (LATS2, Homo sapiens, UniProt Q9NRM7)
CD36: Platelet glycoprotein 4 (CD36, Homo sapiens, UniProt P16671)
AKR1B1: Aldo-keto reductase family 1 member B1 (AKR1B1, Homo sapiens, UniProt P15121)

O=C1NC(c2cccc([N+](=O)[O-])c2)=CCN1c1ccccc1O gave an EC50 of 0.412 µM (TRPM8; ion current, agonist, patch clamp).
Cc1cc(-c2ccnc3[nH]cc(F)c23)cc(F)c1[C@@]1(O)[C@H](C)CN(C2CCS(=O)(=O)CC2)C[C@@H]1C gave a Kd of 0.0017 µM (LATS2; binding, TR-FRET).
COc1ccc(NC(=O)[C@@H]2C[C@H](C)CC[C@H]2C(C)C)cc1 has an EC50 of 4 µM (TRPM8; ion current, agonist, patch clamp).
Cc1cc(-c2ccnc3[nH]cc(F)c23)cc(F)c1[C@@]1(O)[C@H](C)CN(C2COC2)C[C@@H]1C gave an IC50 of 0.009 µM (LATS2; enzyme activity, inhibitor, radiometric).
O=C(c1ccccc1)c1ccc(OCCCn2cnc3ccccc3c2=O)cc1 has a Kd of 10 µM (CD36; binding, MST).
CNC(=O)c1ccccc1Nc1nc(Nc2ccc(N3CCNCC3)cc2)ncc1Cl has an IC50 of 0.211 µM (LATS2; target engagement in cells, BRET).
With NCCS(=O)(=O)O the Kd was 0.71 µM (Sodium- and chloride-dependent taurine transporter (SLC6A6, Homo sapiens, UniProt P31641); binding, MST).
The IC50 of Fc1c[nH]c2nccc(-c3ccc(C4CCNCC4)cc3)c12 is reported as 0.011 µM (LATS2; enzyme activity, inhibitor, radiometric).
CCCCCCCCCCCCCCCC(=O)O gave a Kd of 247 µM (CD36; binding, SPR).
CCCCCCCCCP(=O)(C(C)C)C(C)C gave an EC50 of 24.8 µM (TRPM8; ion current, agonist, patch clamp).
The IC50 of COc1cc(/C=N/NC(=S)N/N=C/c2ccc(Br)s2)ccc1Oc1ccnc2cc(Cl)ccc12 is reported as 17.7 µM (AKR1B1; enzyme activity, inhibitor, absorbance).
With Cc1ccc(C(=O)Nc2ccc(S(=O)(=O)O)c3cc(S(=O)(=O)O)cc(S(=O)(=O)O)c23)cc1NC(=O)c1cccc(NC(=O)Nc2cccc(C(=O)Nc3cc(C(=O)Nc4ccc(S(=O)(=O)O)c5cc(S(=O)(=O)O)cc(S(=O)(=O)O)c45)ccc3C)c2)c1 the Kd was 7.57 µM (Electrogenic aspartate/glutamate antiporter SLC25A13, mitochondrial (SLC25A13, Homo sapiens, UniProt Q9UJS0); binding, ITC; pH 6.5).
COc1cc(/C=N/NC(=S)NN=Cc2ccc([N+](=O)[O-])o2)ccc1Oc1ccnc2cc(Cl)ccc12 has a Ki of 4.65 µM (AKR1B1; enzyme activity, inhibitor).
With CCCCC(=O)Nc1ccc(-c2ccc3ncn(CCC)c(=O)c3c2)cn1 the Kd was 0.123 µM (Phosphatidylinositol 5-phosphate 4-kinase type-2 gamma (PIP4K2C, Homo sapiens, UniProt Q8TBX8, del300-341); binding, ITC).
The IC50 of COc1cc(/C=N/NC(=S)N/N=C\c2ccc([N+](=O)[O-])cc2)ccc1Oc1ccnc2cc(Cl)ccc12 is reported as 16.6 µM (AKR1B1; enzyme activity, inhibitor, absorbance).
With CCCCCCCP(=O)(C(C)C)C(C)C the EC50 was 4.73 µM (TRPM8; calcium signal, agonist).
For COc1cc(/C=N/NC(=S)N/N=C\c2ccc(Cl)c(Cl)c2)ccc1Oc1ccnc2cc(Cl)ccc12, the IC50 was 13.4 µM (AKR1B1; enzyme activity, inhibitor, absorbance).
CCNC(=O)C1CC(C)CCC1C(C)C (stereo not drawn) has an EC50 of 8.36 µM (TRPM8; calcium signal, agonist).
